Our source for the Ki, ED50 and IC50 values is ChEMBL document CHEMBL1125363, “Novel piperidine sigma receptor ligands as potential antipsychotic drugs” (J Med Chem, 1992).

The term Ki denotes a measure of affinity in units of concentration, obtained from inhibition or displacement. Usually ED50 stands for the midpoint of the dose-response relation. As usually defined, the IC50 is the midpoint of a concentration-inhibition curve. Low values mean greater potency, high ones weaker potency.

Assay [1] deals with T1, Serotonin 2 (5-HT2) receptor (Mus musculus, UniProt Q02152+P34968+P35363). As to the kind of experiment: The compound was tested in vitro for its binding affinity towards 5-hydroxytryptamine 2 receptor. In kind it is protein assay.
Assay [2] is filed under the species Mus musculus. As to the kind of experiment: Oral potency tested by using anti-mescaline test. In kind it is functional. The procedure, abridged:
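Mice; mescaline was given to evoke hallucinogen-type behaviour, and the test compound was dosed orally to antagonise it. Potency is the ED50 in mg/kg po. Some ED50s are the average of three measurements.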

Assay [3] concerns the target Sigma non-opioid intracellular receptor 1 (Mus musculus, UniProt O55242). As to the kind of experiment: In vitro binding affinity for the mouse sigma opioid receptor.
In assay [4] the target is T2, D(2) dopamine receptor (Mus musculus, UniProt P61168). Nature of the assay: The compound was tested in vitro for its binding affinity towards Dopamine receptor D2.
Assay [5] addresses T2, D(2) dopamine receptor. As to the kind of experiment: In vitro binding affinity towards dopamine receptor D2.
The species named for assay [6] is Mus musculus. As to the kind of experiment: (§1) Oral potency by using Anti aggression test. In kind it is functional. The procedure, abridged: (§2)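 Mice were held in prolonged isolation, then exposed to intruders. The aggressive response was scored after oral dosing of the test compound. Potency is the ED50 in mg/kg po.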
The species named for assay [7] is Mus musculus. Nature of the assay: Oral potency tested using apomorphine induced climbing test. In kind it is functional.
In assay [8] the target is T1, Serotonin 2 (5-HT2) receptor. As to the kind of experiment: In vitro binding affinity for serotonin 5-hydroxytryptamine (5-HT) 2 receptors. In kind it is protein assay.
The target in another assay is D(1A) dopamine receptor (Mus musculus, UniProt Q61616). As to the kind of experiment: The compound was tested in vitro for its binding affinity towards dopamine receptor D1.
The species named for assay [9] is Rattus norvegicus. As to the kind of experiment: The compound was tested for blocking the rotation induced by (+)-SKF 10047 in brain-lesioned rats. In kind it is functional. The procedure, abridged: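 Rats with brain lesions were challenged with (+)-SKF 10047 to induce rotation. The test compound was given orally to block rotation. Reported as the ED50 in mg/kg po.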

For assay [10], the species on record is Rattus norvegicus. Nature of the assay: Oral potency tested using 5HTP induced head twitch test. In kind it is functional.
The nature of assay [11]: as §1. In kind it is functional. The procedure, abridged: as §2
Assay [12] is filed under the species Mus musculus. As to the kind of experiment: Oral potency by using Anti aggression test.

T2 sequence (P61168 whole entry): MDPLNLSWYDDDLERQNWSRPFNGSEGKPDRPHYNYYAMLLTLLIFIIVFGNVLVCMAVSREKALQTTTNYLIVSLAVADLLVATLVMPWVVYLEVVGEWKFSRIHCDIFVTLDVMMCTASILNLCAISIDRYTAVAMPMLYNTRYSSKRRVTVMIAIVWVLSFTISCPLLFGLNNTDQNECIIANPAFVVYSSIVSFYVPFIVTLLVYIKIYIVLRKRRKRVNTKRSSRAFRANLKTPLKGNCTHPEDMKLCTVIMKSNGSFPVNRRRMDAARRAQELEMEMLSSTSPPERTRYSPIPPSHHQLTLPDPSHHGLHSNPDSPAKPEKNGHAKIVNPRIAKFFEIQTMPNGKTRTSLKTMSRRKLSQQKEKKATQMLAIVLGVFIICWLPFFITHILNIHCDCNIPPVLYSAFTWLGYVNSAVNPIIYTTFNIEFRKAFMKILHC
Chain of Sigma non-opioid intracellular receptor 1 (O55242 whole entry): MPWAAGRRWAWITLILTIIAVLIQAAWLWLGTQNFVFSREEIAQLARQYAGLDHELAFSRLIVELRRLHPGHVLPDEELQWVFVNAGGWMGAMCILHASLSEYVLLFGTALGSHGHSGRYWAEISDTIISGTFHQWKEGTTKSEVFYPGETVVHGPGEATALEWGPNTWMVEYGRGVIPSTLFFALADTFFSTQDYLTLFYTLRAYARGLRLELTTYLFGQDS
Chain of D(1A) dopamine receptor (Q61616 whole entry): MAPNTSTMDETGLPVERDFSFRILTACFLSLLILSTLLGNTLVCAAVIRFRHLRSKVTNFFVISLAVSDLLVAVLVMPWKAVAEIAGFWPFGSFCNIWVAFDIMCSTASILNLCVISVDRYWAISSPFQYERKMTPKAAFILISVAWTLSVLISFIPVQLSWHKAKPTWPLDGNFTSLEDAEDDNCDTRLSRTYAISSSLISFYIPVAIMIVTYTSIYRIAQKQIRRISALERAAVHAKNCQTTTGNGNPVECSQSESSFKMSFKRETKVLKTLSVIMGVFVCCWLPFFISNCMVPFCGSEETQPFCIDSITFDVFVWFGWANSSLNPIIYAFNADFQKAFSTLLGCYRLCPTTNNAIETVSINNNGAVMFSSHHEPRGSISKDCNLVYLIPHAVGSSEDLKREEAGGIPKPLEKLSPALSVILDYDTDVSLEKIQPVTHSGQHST

For `Fc1ccc(SCC2CCN(CCC3CC3)CC2)cc1`, the Ki in assay [1] came out at 0.053 µM; in [3], 0.005 µM. Also, the ED50 in the assay listed under Mus musculus [2] was over 10 mg/kg. Also, the IC50 at D(2) dopamine receptor [4] came to 1.7 µM.
For `CC(C)(C)c1ccc(OCC2CCN(CC3CC3)CC2)cc1`, the IC50 on D(2) dopamine receptor [5] came out at 3.15 µM. The ED50 was over 30 mg/kg in the assay listed under Mus musculus [6], under 30 mg/kg in the assay listed under Mus musculus [2] and over 30 mg/kg in the assay listed under Mus musculus [7]. In addition, the Ki in [8] was over 1 µM; in assay [3] it was 0.014 µM.
Take `N#Cc1ccc(C(=O)CC2CCN(CC3CC3)CC2)cc1.O=C(O)/C=C/C(=O)O`: the inhibitory constant (Ki) on D(1A) dopamine receptor is over 10 µM; in [8] it was over 10 µM; in assay [3] it was 0.011 µM. In addition, the IC50 at D(2) dopamine receptor [5] was over 10 µM. In addition, the median effective dose (ED50) is 5.3 mg/kg in the assay listed under Rattus norvegicus [9]; 22.3 mg/kg in the assay listed under Rattus norvegicus [10]; 0.44 mg/kg in assay [11]; 0.8 mg/kg in the assay filed under Mus musculus [2]; over 90 mg/kg in the assay listed under Mus musculus [7].
In the case of `O.O=C(CC1CCN(Cc2ccccc2)CC1)c1ccc(F)cc1.O=C(O)/C=C\C(=O)O`, at D(2) dopamine receptor [5], the IC50 stood at 1.55 µM. The ED50 worked out at 2.8 mg/kg in the assay listed under Rattus norvegicus [10], 8.6 mg/kg in the assay filed under Mus musculus [6], 4.8 mg/kg in the assay filed under Mus musculus [2] and 18 mg/kg in the assay filed under Mus musculus [7]. The Ki in assay [8] was 0.02 µM; in [3] it was 0.001 µM.
For `Br.O=C(CC1CCN(CC2CC2)CC1)c1ccc(F)cc1`, the ED50 is 1.9 mg/kg in the assay filed under Mus musculus [12]; 2.4 mg/kg in the assay filed under Rattus norvegicus [9]; 1.8 mg/kg in the assay listed under Rattus norvegicus [10]; 0.35 mg/kg in the assay filed under Mus musculus [2]; 15 mg/kg in the assay listed under Mus musculus [7]. The inhibition constant Ki in assay [8] was found to be 0.015 µM; in assay [3] it was 0.01 µM.
Take `Cl.O.O=C(CC1CCN(CC2CC2)CC1)c1ccc(C(F)(F)F)cc1`: the ED50 in the assay filed under Mus musculus [12] was over 30 mg/kg; in the assay listed under Mus musculus [2], 6.6 mg/kg; in the assay listed under Mus musculus [7], over 30 mg/kg. The IC50 on D(2) dopamine receptor [5] was over 10 µM. In addition, the figures for the Ki in [8] and in assay [3] were 0.278 µM and 0.045 µM, respectively.
As for `Br.O=C(CC1CCN(CC2CC2)CC1)c1ccc(-c2ccccc2)cc1`, the ED50 is 8.4 mg/kg in the assay filed under Mus musculus [12], 10 mg/kg in the assay listed under Rattus norvegicus [10], 4.7 mg/kg in the assay listed under Mus musculus [2] and over 30 mg/kg in the assay filed under Mus musculus [7]. The IC50 at D(2) dopamine receptor [5] was 1.72 µM. Besides, the Ki in assay [8] stood at 0.547 µM; in [3] it was 0.051 µM.
With `Br.O=C(CC1CCN(CC2CC2)CC1)c1ccc(Cl)cc1`, the ED50 in the assay filed under Mus musculus [12] is 14 mg/kg; in the assay listed under Rattus norvegicus [10] it was 30 mg/kg; in the assay listed under Mus musculus [2], 0.46 mg/kg; in the assay filed under Mus musculus [7], over 30 mg/kg. The compound also gave an IC50 at D(2) dopamine receptor [5] of 2 µM. The Ki in assay [8] was 0.495 µM; in assay [3], 0.008 µM.
With `OC(CCCN1CCN(c2ncc(F)cn2)CC1)c1ccc(F)cc1` (stereo not given) [BMY-14802], the ED50 in the assay filed under Mus musculus [12] is 45 mg/kg; in the assay filed under Rattus norvegicus [10], 2.3 mg/kg; in the assay listed under Mus musculus [2], 6 mg/kg; in the assay filed under Mus musculus [7], over 90 mg/kg. Moreover, the IC50 at D(2) dopamine receptor [5] amounted to 2.43 µM. Moreover, the figures for the Ki in assay [8] and in assay [3] were 0.41 µM and 0.174 µM, respectively.
